Assay results reported in the RNAGym collection of RNA variant scans (doi:10.1126/science.aae0568).
Fewer inactive variants are shown than the library holds.

B1: tRNA (parent)
chain: GUUCCGUUGGCGUAAUGGUAACGCGUCUCCCUCCUAAGGAGAAGACUGCGGGUUCGAGUCCCGUACGGAACG

Variants of: B1
Assay: yeast fitness relative to wild type (ratio to wild type); higher = fitter; tRNA-Arg(CCU), competitive growth, 37 C, YPD
How it was run: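 A pool of Saccharomyces cerevisiae strains, each with a tRNA-Arg(CCU) gene variant at the native genomic locus, was competed in YPD at 37°C for 24 hours across six parallel replicates. The variants had been chemically synthesised at a 3% per-site mutation rate over 69 sites, and gene amplicons before and after competition were read by 100-nucleotide paired-end sequencing. Darwinian fitness relative to wild type rested on changes in genotype frequencies. Genotypes required ≥ 100 starting reads, and estimates < 0.5 were set to 0.5.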

Row | Variant | yeast fitness
1 | A20C C31U A40G G52C A65G | 0.551
2 | U19G C34A G50A | ≤ 0.5
3 | A20U C22U | 0.716
4 | A20C U54C C55U | ≤ 0.5
5 | A20U C24U A42U C46A C55U C61G | 0.518
6 | A20C A36G G48A C49U | ≤ 0.5
7 | A21C G25C | 0.896
8 | A20U U28C G44A C46U G48A C49U C60G C62A C66G | ≤ 0.5
9 | A21C C66A | 0.527
10 | A21C C24A U32A | ≤ 0.5
11 | A21C A45U G48C C62U | ≤ 0.5
12 | A20C C24U C49U | 0.602
13 | A20G U54C A70C | 0.578
14 | A20U A43G G51A A69C | ≤ 0.5
15 | A20C A45C | 0.843
16 | A20G A42C A70G | 0.629
17 | A21C A42U A45U | 0.646
18 | A20U A45U A69U | 0.726
19 | A20U U26C U47C | 0.534
20 | A20U A36G G48C G67C | ≤ 0.5
21 | A20G C60U A69U | 0.592
22 | A20C C30G | 0.612
23 | A20G U53C G56C | ≤ 0.5
24 | A20C C24U C31G A37U C60G | ≤ 0.5

Row | Variant | yeast fitness
25 | A21C A43U G50A G52U A69C | 0.554
26 | A20U U47G G52C | ≤ 0.5
27 | A20G G58C | 1
28 | A20G C29G G63C | ≤ 0.5
29 | A20C G39C G41A | 0.652
30 | A20U G39A A45C A57C G68C | ≤ 0.5
31 | U19G U47C C66U | 0.786
32 | A20C U35C G51C A57G C60G A70U | ≤ 0.5
33 | A20U C55G G58C | ≤ 0.5
34 | A20G A42C A45C | ≤ 0.5
35 | A20C U32A C34G A37U | ≤ 0.5
36 | A20C U28A | 0.672
37 | A20G U54G A57U | ≤ 0.5
38 | A20C A37C | 0.762
39 | A21C C24A C33A G48C | 0.579
40 | A20C G39C C49U | ≤ 0.5
41 | A20G G25C C33G C60A | ≤ 0.5
42 | A21C A69C | 0.809
43 | A20U C34A C66A | ≤ 0.5
44 | A20C G48C A57G G63A | ≤ 0.5
45 | A20U U59A | 0.847
46 | A20U U59G | 0.728
47 | A20G G56C G68C | 0.6
48 | A20C G25C G38C A43G | ≤ 0.5

Row | Variant | yeast fitness
49 | A20C G41C C66G | ≤ 0.5
50 | A20G G67A A69C | 0.563
51 | A20G U64G G68A A70C | ≤ 0.5
52 | A20C C29U U32A | ≤ 0.5
53 | A21C C33U C55A | 0.533
54 | A20U C22U U47A | ≤ 0.5
55 | A20U C31U C49U | 0.773
56 | A21C A40U C55G C66G | ≤ 0.5
57 | A20G C55U | 0.82
58 | A20G G41C A70U | 0.622
59 | A20G C22G C30U U54C | ≤ 0.5
60 | A20G C22G G38A | 0.539
61 | A20G A21U A42C | 0.547
62 | A21C C22G A69C | ≤ 0.5
63 | A20G U28C C62A | ≤ 0.5
64 | A20C C24G C33G A42U A57C G67C | 0.645
65 | A20C G48C A70C | 0.649
66 | A20C A43C G68U | ≤ 0.5
67 | A21C C33G C34G U54A | ≤ 0.5
68 | A20G G23C A69C | ≤ 0.5
69 | A20C C33U A37G A45U G48A G56C | ≤ 0.5
70 | A20U C29U C49G C55A G68C | ≤ 0.5
71 | A20C C29U C49G | 0.612
72 | U19G G41C C66U | ≤ 0.5

Row | Variant | yeast fitness
73 | A20C C34G A69U | 0.549
74 | A20G C46G C49G | 0.565
75 | A20G C24G U32C G51A | ≤ 0.5
76 | A20U G38C A65G | ≤ 0.5
77 | A21C C46G C49G G56A | 0.528
78 | A20G C22U G51C | ≤ 0.5
79 | A21C C29G G68C | 0.557
80 | A21C A40U A45G A65C | 0.547
81 | A20C C31G G48A G50C C60G | 0.722
82 | A20C A21G G50C A65C | ≤ 0.5
83 | A20C U53A | 0.767
84 | A20U G63A | 0.932
85 | A20C G56A A65G C66U | 0.562
86 | A21C C29G C33A A42C C62A | 0.52
87 | A21C C22A U26C U35C | ≤ 0.5
88 | A20G A40U G52A C55A | 0.529
89 | A20G A43U | 1.03
90 | A20C C61U A69U | 0.61
91 | A20G C24A A42U | 0.546
92 | A20G C24A A70U | 0.546
93 | U19G G39A A40G | 0.56
94 | A20U C60A | 0.609
95 | A21C C27U A57G C62U | 0.507
96 | A20G C27U U28G | 0.565

Row | Variant | yeast fitness
97 | A20G A21G C29G | 0.543
98 | A20U C27G C29A A65G | ≤ 0.5
99 | A20C A37C A43G C55U | ≤ 0.5
100 | A20G A21G C24U U59C C62A | ≤ 0.5
101 | A20U C22G A45C U59C | 0.651
102 | A20U C22G A40G G50C G51C G56A | ≤ 0.5
103 | A20C G68A | 0.843
104 | A20U A21G C61U | ≤ 0.5
105 | A20G C29G G68A | ≤ 0.5
106 | A20U C31G A40C | ≤ 0.5
107 | A20U C30U C34G U53C A57U G67C | ≤ 0.5
108 | A20G G23C C31U A57U C66U | ≤ 0.5
109 | A21C A42G | 0.751
110 | A20G C24G C66U | 0.527
111 | A20U C34U A42U | ≤ 0.5
112 | A20C C27U C66U G67C | ≤ 0.5
113 | A20C U64A G67A | ≤ 0.5
114 | A20G C31G C60G | ≤ 0.5
115 | A20U U32C C55U | 0.55
116 | A20C G44A G56A | 0.544
117 | A20U C27G C29U | ≤ 0.5
118 | A20C A36U G39C G48A | ≤ 0.5
119 | A21C A43G G48C | ≤ 0.5
120 | A20C U54G | 0.539

Row | Variant | yeast fitness
121 | A20U A40U G44C U53G | ≤ 0.5
122 | A21C C61U A70U | 0.623
123 | A20G C31A C34G A45U | ≤ 0.5
124 | A21C G67A | 0.8
125 | A20G U47C G50C | ≤ 0.5
126 | U19G C55G A69U | 0.54
127 | A21C C34U | 0.536
128 | A20G G25A C34A A36G G50C | ≤ 0.5
129 | A20C C55G | 0.59
130 | A20C C30A A65C | 0.583
131 | A20C A42C A45C G48A | 0.565
132 | A20U G25C A65U A69C | 0.587
133 | A20G A43U U64C | 0.704
134 | A21C C33U C61A A70C | 0.578
135 | A20U C31U C66A | ≤ 0.5
136 | A20U A21G C27G | ≤ 0.5
137 | A20U G23C U35G | 0.643
138 | A20U A37U G41C C46G | ≤ 0.5
139 | A21C A36U G48A | ≤ 0.5
140 | A20U U26C C33A C62A A69U | ≤ 0.5
141 | A21C C27G C29A A65C | ≤ 0.5
142 | A21C C24U U32A C62G | 0.539
143 | A21C C34U U64A | ≤ 0.5
144 | U19G U32G G51C A57U | ≤ 0.5

Row | Variant | yeast fitness
145 | U19G G38C A57U | 0.552
146 | A20G G67U A69C | ≤ 0.5
147 | U19G G38A G50A | ≤ 0.5
148 | A21C G41A G48C G51C G52C | ≤ 0.5
149 | A20C C33U A37G C49G A57G | ≤ 0.5
150 | A20C C46G A70G | 0.668
151 | A20C C46A C49G G63A | ≤ 0.5
152 | A20U A42U A45G | 0.532
153 | A20G C31U A42U C46U C66G | 0.714
154 | A21C C30G A69C | 0.542
155 | A20C G52C | 0.583
156 | A20G C60U | 0.744
157 | A20U A21U | 0.61
158 | A20G A57G C62U A69G | 0.772
159 | A21C G63C | 0.779
160 | A20G C31U C46G | 0.649
161 | A20C C22U C61G | ≤ 0.5
162 | A20U C27G C29A G58A | ≤ 0.5
163 | A20G C33U G39A A57G U59C | 0.517
164 | A20C G25C A40U | 0.605
165 | A20C A21C C27U C46A | 0.6
166 | U19G C61G | 0.575
167 | A20C C27U C34G C61U C62G | 0.616
